Test results as given in ChEMBL document CHEMBL2040709, “Synthesis, antidepressant and antimicrobial activities of some novel stearic acid analogues” (2012).

Columns and labels:
Assay type in all cases: functional
Bacillus subtilis [1] = assay: Antibacterial activity against Bacillus subtilis at 1000 ug/ml after 24 hrs by agar disc diffusion method; details: read-out: DIZ
Procedure, shortened: (§1)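 Agar disc diffusion on nutrient agar plates surface-spread with standard inoculum ([…], 0.5 McFarland). Whatman No.1 paper discs (6 mm, dry-heat sterilised 140 °C, 1 h) were soaked in test compound at two concentrations (500 and 1000, as tabulated). DMSO-only discs and solvent/growth controls were included. Plates were inverted and incubated 24 h at 37 °C. Zones of inhibition were measured, and percentage potency was calculated per Indian Pharmacopoeia.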

Bacillus subtilis [2] = assay: Antibacterial activity against Bacillus subtilis at 500 ug/ml after 24 hrs by agar disc diffusion method; details: read-out: DIZ; procedure, shortened: as §1
Pseudomonas aeruginosa [3] = assay: Antibacterial activity against Pseudomonas aeruginosa at 1000 ug/ml after 24 hrs by agar disc diffusion method; details: read-out: DIZ; procedure, shortened: as §1
Escherichia coli [4] = assay: Antibacterial activity against Escherichia coli at 1000 ug/ml after 24 hrs by agar disc diffusion method; details: read-out: DIZ; procedure, shortened: as §1
Escherichia coli [5] = assay: Antibacterial activity against Escherichia coli at 500 to 1000 ug/ml after 24 hrs by agar disc diffusion method; procedure, shortened: as §1
Candida albicans [6] = assay: […] at 500 to 1000 ug/ml after 24 hrs by agar disc diffusion method; procedure, shortened: as §1
Pseudomonas aeruginosa [7] = assay: Antibacterial activity against Pseudomonas aeruginosa at 500 ug/ml after 24 hrs by agar disc diffusion method; details: read-out: DIZ; procedure, shortened: as §1
Bacillus subtilis [8] = assay: Antibacterial activity against Bacillus subtilis at 500 to 1000 ug/ml after 24 hrs by agar disc diffusion method; procedure, shortened: as §1
Mus musculus [9] = assay: Antidepressant activity in Swiss albino mouse assessed as increase in dopamine level in brain at 30 mg/kg, ip by HPLC analysis; details: route intraperitoneal
Staphylococcus aureus [10] = assay: Antibacterial activity against Staphylococcus aureus at 500 to 1000 ug/ml after 24 hrs by agar disc diffusion method; procedure, shortened: as §1
Candida albicans [11] = assay: […] at 500 ug/ml after 24 hrs by agar disc diffusion method; details: read-out: DIZ; procedure, shortened: as §1
Escherichia coli [12] = assay: Antibacterial activity against Escherichia coli at 500 ug/ml after 24 hrs by agar disc diffusion method; details: read-out: DIZ; procedure, shortened: as §1
Staphylococcus aureus [13] = assay: Antibacterial activity against Staphylococcus aureus at 500 ug/ml after 24 hrs by agar disc diffusion method; details: read-out: DIZ; procedure, shortened: as §1
Candida albicans [14] = assay: […] at 1000 ug/ml after 24 hrs by agar disc diffusion method; details: read-out: DIZ; procedure, shortened: as §1
Staphylococcus aureus [15] = assay: Antibacterial activity against Staphylococcus aureus at 1000 ug/ml after 24 hrs by agar disc diffusion method; details: read-out: DIZ; procedure, shortened: as §1
Mus musculus [16] = assay: Antidepressant activity in Swiss albino mouse assessed as decrease in immobility time at 30 mg/kg, ip administered 30 mins before test measured for 4 mins of total 6 mins test by forced swim test; details: route intraperitoneal
Procedure, shortened: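 Forced swim test in inbred male Swiss albino mice (20–30 g), groups of 6, acclimatised one week. The 30 mg/kg dose was suspended in 0.5% CMC and given i.p. 30 min before the test; controls received vehicle. Mice swam singly in a glass tank with 15 cm water at 25 ± 3 °C. Immobility was timed over the last 4 min of a 6 min session. Dunnett's test was applied.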

Pseudomonas aeruginosa [17] = assay: Antibacterial activity against Pseudomonas aeruginosa at 500 to 1000 ug/ml after 24 hrs by agar disc diffusion method; procedure, shortened: as §1

Row | Structure (SMILES) | zone of inhibition at 1000 µg/mL (Bacillus subtilis [1]) [mm] | zone of inhibition at 500 µg/mL (Bacillus subtilis [2]) [mm] | zone of inhibition at 1000 µg/mL (Pseudomonas aeruginosa [3]) [mm] | zone of inhibition at 1000 µg/mL (Escherichia coli [4]) [mm] | Activity (Escherichia coli [5]) [%] | Activity (Candida albicans [6]) [%] | zone of inhibition at 500 µg/mL (Pseudomonas aeruginosa [7]) [mm] | Activity (Bacillus subtilis [8]) [%] | Activity (Mus musculus [9]) [ng/mg] | Activity (Staphylococcus aureus [10]) [%] | zone of inhibition at 500 µg/mL (Candida albicans [11]) [mm] | zone of inhibition at 500 µg/mL (Escherichia coli [12]) [mm] | zone of inhibition at 500 µg/mL (Staphylococcus aureus [13]) [mm] | zone of inhibition at 1000 µg/mL (Candida albicans [14]) [mm] | zone of inhibition at 1000 µg/mL (Staphylococcus aureus [15]) [mm] | Time (Mus musculus [16]) [s] | Activity (Pseudomonas aeruginosa [17]) [%]
1 | CCCCCCCCCCCCCCCCCc1nnc(-c2ccccc2)o1 | 16 | 13 | 17 | 18 | 93.3 | 56.71 | 16 | 75.78 | 0.25 | 94.6 | 15 | 14 | 14 | 20 | 21 | 70 | 60.95
2 | CCCCCCCCCCCCCCCCCc1nnc(-c2ccccc2)n1N | 15 | 12 | 16 | 17 | 93.3 | 65.97 | 13 | 93.3 | 0.367 | 75.78 | 15 | 16 | 13 | 22 | 18 | 68.83 | 59.45
3 | CCCCCCCCCCCCCCCCCc1nn2c(-c3ccccc3)nnc2s1 | 16 | 13 | 19 | 19 | 84.08 | 92.57 | 15 | 93.88 | 1.455 | 79.35 | 15 | 16 | 16 | 19 | 17 | 62.67 | 93.88
4 | CN(C)CCCN1c2ccccc2CCc2ccc(Cl)cc21 [CLOMIPRAMINE] | – | – | – | – | – | – | – | – | 0.42 | – | – | – | – | – | – | 52.97 | –
5 | CN(C)[C@@H]1C(O)=C(C(N)=O)C(=O)[C@@]2(O)C(O)=C3C(=O)c4c(O)cccc4[C@@](C)(O)[C@H]3C[C@@H]12 [TETRACYCLINE] | 20 | 13 | 22 | 23 | – | – | 16 | – | – | – | – | 18 | 18 | – | 19 | – | –
